PglD inh: C. jejuni PglD acetyltransferase inhibitors, primary screen, biochemical, DTNB colorimetric, single point; UDP-N-acetylbacillosamine N-acetyltransferase PglD (Campylobacter jejuni); purified PglD enzyme, DTNB colorimetric CoA detection; inhibition, % at 12.5 µM; 360,000 compounds, 0.098% hits; in the data active = inhibition above about 16%, passing the limit was not always enough; inconclusive = no clear call, values can overlap the other calls
DENV2 CPE rescue: inhibitors of DENV2 cytopathic effect, primary screen, cell-based, plate reader, single concentration. DENV2-infected cells, cytopathic effect rescue. CPE inhibition, % at 9.99 µM. 350,000 compounds, 1.7% hits; in the data active = CPE inhibition above about 20%, passing the limit was not always enough; inconclusive = no clear call, values can overlap the other calls; tested in BHK-21 cells;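 also: 0% = median of neutral control wells and 100% = median of positive control wells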
PGC1a acetyl inh: inhibitors of PGC1a acetylation signal, primary screen, cell-based, U2OS, AlphaScreen, inhibitor mode; AlphaScreen anti-acetyl-lysine; with virally co-expressed GCN5 acetyltransferase; inhibition, % at 15.6 µM; 350,000 compounds, 0.17% hits; AID 651687, 2012;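 active = every replicate shows inhibition of at least 40%; inconclusive = mean inhibition at least 40% but some replicate below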;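 also: 0% = neutral control wells and 100% = positive control wells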
Ecoli rRNA inh: reduced GFP signal of wild-type E. coli, primary screen, bacterial rRNA inhibitor project, GFP/RFP fluorescence, OD600, single point | E. coli WT GFP vs humanized-ribosome RFP mutants, 24 h; hits give low values; DMSO median 0, no signal -100 | 350,000 compounds, 1.6% hits | GFP signal change (wild-type ribosome), % (test concentration not listed) | AID 720706, 2013;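 active = significant combined selectivity score with lowered wild-type GFP, culture density cut under 30%, mutant RFP and density less affected; inactive = any of these conditions unmet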
HIV Env fusion: inhibitors of HIV-1 Env-driven cell-cell fusion, primary screen, HeLa-JRFL effector, CEM21 target cells, luciferase | AID 651610, 2012 | 360,000 compounds, 1.1% hits | inhibition, % at 12.3 µM;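 active = mean replicate inhibition score of at least 50 and every replicate individually at or above 50; inconclusive = only one of the two criteria met; inactive = mean below 50 and not all replicates reaching 50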;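 also: 0% = plate neutral controls and 100% = maraviroc near 300 nM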
FN deposit inh: inhibitors of fibronectin matrix deposition, primary screen, AH1F cells, Alexa488-fibronectin fluorescence, plate reader; AID 743247, 2014; 350,000 compounds, 0.086% hits; inhibition, % at 12.6 µM; AH1F fibroblasts, overnight;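 active = mean inhibition across replicates of 30% or more, regardless of how many single replicates reach that level; inconclusive = mean under 30% yet at least half of replicates reach 30%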;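 also: positive control wells lacked labelled fibronectin entirely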
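Material: AH1F fibroblasts assembling fluorescent fibronectin matrix; amount: 10000 AH1F cells/well; medium: DMEM, 2% serum; reagent: Alexa488-fibronectin, 24 nM final in well; dosing: single compound dose, delivered by pin transfer; incubation: 1 h adhesion, overnight exposure; detection: fluorescence after three HBSS washes, excitation 485 nm, emission 525 nm; measure: fibronectin deposition inhibition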
An asterisk follows results filed as active; ? = inconclusive; · = no result shown; ! = not active in a repeat; [ ] = dose if it differs, or a comment. Rows were chosen to be rich in hits. Some 3.5% of all compounds tested hit in one or more screens of this group.

SMILES	PglD inh	DENV2 CPE rescue	PGC1a acetyl inh	Ecoli rRNA inh	HIV Env fusion	FN deposit inh
CCCCCCCNC(=O)C1(CC2CC(c3cccc(Br)c3)=NO2)CCN(C(=O)CCCCCBr)CC1 (stereo not given)	2	-6	-8	-20*	0	10
O=C(c1ccc(Cl)c(Cl)c1)N1CCC(=O)N([C@H](COCc2ccccc2)Cc2ccccc2)CC1	·	-7	·	-6	64*	12
O=C(CSc1nc2c(oc3ccccc32)c(=O)n1CC1CCCO1)NCc1ccc(F)cc1 (stereo not given)	-1	-2	0	6	-134	4
COc1cc(C(=O)Nc2nc(-c3cccs3)cs2)cc(OC)c1OC	4	-4	-16	-30*	·	·
C/C=C/c1ccc(C2[C@@H]3CN(C(=O)Nc4ccc(F)cc4)C[C@H]2N3)cc1 (stereo not given in full)	·	13	1	3	·	-2
CN(c1ccccc1)S(=O)(=O)c1ccc(Cl)c(C(=O)Nc2nc3ccccc3[nH]2)c1	3	·	1	·	72*	-2
O=C(NC(=S)NCc1ccccc1)c1ccccc1F	0	·	·	-5	-67	3
COC(=O)C[C@H]1C[C@@H]2c3cc(NC(=O)NC4CCCCC4)ccc3O[C@@H]2[C@H](CO)O1	-4	0	-3	-3	3[16.7 µM]	·
N#C/C(=N\Nc1ccc(S(=O)(=O)N2CCCCC2)cc1)C(N)=S	-7	?	·	-32*	23	1
COc1ccc(NC(=O)N[C@H]2CC[C@@H](CCNC(=O)CCN3CCCCC3)O[C@H]2CO)cc1	3	6	0	3	-4[16.7 µM]	-23
COc1ccc(CCN2C(=O)CSCC2(C)C(=O)Nc2ccc3c(c2)OCCO3)cc1OC (stereo not given)	·	21*	·	-12	-55	-1
COc1ccc(NC(=O)Nc2ccc3c(c2)C(=O)N([C@@H](C)CO)C[C@@H](C)[C@H](CN(C)S(C)(=O)=O)O3)cc1	-1	12	4	2	·	-6
COc1cc([N+](=O)[O-])cc(/C=N\NC(=O)C2COc3ccccc3O2)c1O (stereo not given)	·	19	·	-20*	0	0
CCCC(=O)Nc1ccc2c(c1)C(=O)N(C)C[C@@H](OC)[C@@H](C)CN(S(=O)(=O)c1cn(C)cn1)[C@H](C)CO2	-1	8	-2	1	·	-2
Cc1ccc(S(=O)(=O)Nc2ccc3c(c2)C(=O)N([C@@H](C)CO)C[C@H](C)[C@@H](CN(C)C(=O)Nc2c(C)noc2C)OCCCC[C@@H](C)O3)cc1	0	-11	-13	5	-59[16.7 µM]	-5
Cc1ccc(S(=O)(=O)N(C)CC(=O)Oc2ccc(-c3nnco3)cc2)cc1	-1	126*	5	2	0	1
COc1ccc(NC(=S)NCc2ccco2)cc1	·	·	-2	·	·	·
CNC[C@H]1OCCCC[C@@H](C)Oc2ccc(NC(=O)Nc3ccc4c(c3)OCO4)cc2C(=O)N([C@@H](C)CO)C[C@@H]1C	2	-6	26	4	2[16.7 µM]	·
O=C(C1=C[C@@H](C2CC2)C[C@@H](OCc2ccc(CO)cc2)O1)N1CCOCC1	4	33*!	-2	9	16[16.7 µM]	11
CN(C)CCNc1ccc(CO)c2oc3ccc(O)cc3c(=O)c12	·	0	9	-10	44	4
CCN(c1ccccc1)S(=O)(=O)c1ccc(OC)c(NC(=O)C2CCC2)c1	-8	68*	-16	·	6	2
C[C@@H]1CN([C@H](C)CO)C(=O)c2cccc(NS(=O)(=O)c3cn(C)cn3)c2O[C@H]1CN(C)Cc1ccc(-c2ccccc2)cc1	-5	-15	2	1	·	·
C[C@H]1CCCCO[C@@H](CN(C)Cc2ccc3c(c2)OCO3)[C@@H](C)CN([C@@H](C)CO)C(=O)c2cc(NC(=O)Nc3ccccc3)ccc2O1	17	2	-16	-9	60*[16.7 µM]	5
COc1ccc(N2C(=O)c3ccccc3NC(=O)C2C(=O)NCc2ccco2)cc1 (stereo not given)	·	-7	·	8	-14	10
CCNC(=O)C[C@H]1CC[C@@H]2[C@H](COC[C@H](O)CN2Cc2ccc(Cl)c(Cl)c2)O1	0	82*	2	0	·	-13
SMILES	PglD inh	DENV2 CPE rescue	PGC1a acetyl inh	Ecoli rRNA inh	HIV Env fusion	FN deposit inh
C[C@H](CO)N1C[C@H](C)[C@@H](CN(C)Cc2ccncc2)Oc2ccc(N(C)C)cc2C1=O	-1	47*	23	3	45[16.7 µM]	-7
Nc1nnc(SC2CC(=O)N(c3ccccc3)C2=O)s1 (stereo not given)	-3	·	9	·	58*	-33
Cc1ccc(S(=O)(=O)Nc2ccc3c(c2)CC(=O)N([C@H](C)CO)C[C@H](C)[C@H](CN(C)Cc2ccc(Oc4ccccc4)cc2)O3)cc1	1	50*	1	1	-43[16.7 µM]	·
O=C(c1ccccc1)N1C[C@@H]2[C@H](c3ccccc31)[C@H](CO)N2Cc1cocn1	3	2	-2	-2	·	·
C[C@H](CO)N1C[C@H](C)[C@@H](CN(C)C)OCCCC[C@H](C)Oc2ccc(NC(=O)NC3CCCCC3)cc2C1=O	-1	20	1	6	9[16.7 µM]	·
O=C1CN(Cc2ccc(F)cc2)C[C@H]2[C@@H](c3ccc(-c4cccnc4)cc3)[C@H](CO)N12	·	24*	-4	1	·	·
CC(C)NC(=O)Nc1ccc2c(c1)CC(=O)N(C)C[C@@H](C)[C@@H](CN(C)C)O2	·	·	·	1	·	2
COc1ccc(NC(=O)Nc2ccc3c(c2)C(=O)N([C@@H](C)CO)C[C@@H](C)[C@H](CN(C)S(=O)(=O)c2ccc(OC)cc2)O3)cc1	3	28*	-6	-7	12[16.7 µM]	·
N#C[C@@H]1[C@H](c2ccccc2C2=CCCCC2)[C@@H](CO)N1C(=O)c1ccccn1	·	27*	-2	-11	·	-1
COc1ccc(-c2ccc([C@H]3[C@@H](CO)N4CCCCN(C(=O)c5ccc6c(c5)OCO6)C[C@H]34)cc2)cc1	5	-21	4	-5	·	3
O=C(C[C@H]1C[C@H]2c3cc(NS(=O)(=O)c4ccc(F)cc4)ccc3O[C@H]2[C@@H](CO)O1)NCc1ccccc1F	2	-1	-21	-5	83*[16.7 µM]	6

Compound activity deposited in PubChem by Broad Institute.
